The source made the active and inactive calls. The calls are words filed in the database; no cut-off is given here. Where a SMILES comes first, the peptide text is derived from it.
Assays:
[1] = test system: WM266; test: Antiinvasive activity in alphavbeta3 integrin overexpressing human WM266 cells at 50 uM after 18 hrs by Transwell assay relative to control; format: functional, cell-based
In short: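 Transwell inserts (8 μm) coated with ECL Cell Attachment. EDTA-detached WM266 cells (1 × 10^5, serum-free RPMI) with peptide (50 μM) in the upper chamber, 10% FBS RPMI below. Incubated 18 h at 37 °C. Invaded cells formalin-fixed, crystal violet stained and counted in four fields per chamber. Duplicate chambers.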

[2] = test system: WM266; test: (§1) Antiadhesive activity in alphavbeta3 integrin overexpressing human WM266 cells assessed as inhibition of cell binding to anti-alphaVbeta3 antibody at 50 uM after 1 hr by crystal violet staining-based assay relative to control; format: functional
In short: (§2)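 Plates coated with anti-αvβ3 antibody LM609 (10 μg/mL). WM266 cells (1.5 × 10^4/well) incubated with peptide (50 μM) for 1 h. Nonadherent cells washed off, adherent cells measured by crystal violet optical density as % of untreated control. At least three independent experiments in duplicate.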

[3] = test system: HeLa; test: Antiadhesive activity in alphavbeta5 integrin overexpressing human HeLa cells assessed as inhibition of cell binding to anti-alphaVbeta5 antibody at 50 uM by RTCA cell index slope-based assay
[4] = test system: WM266; test: (§3) Antiadhesive activity in alphavbeta3 integrin overexpressing human WM266 cells assessed as inhibition of cell adhesion onto vitronectin at 50 uM preincubated for 30 mins followed by cell seeding on vitronectin by RTCA relative to control; format: functional
In short: (§4)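 WM266 cells (4 × 10^4, RPMI/10% FBS) preincubated 30 min at 4 °C with peptide (50 μM) in adhesion buffer, then seeded on wells coated overnight at 4 °C with 10 μg/mL matrix and blocked with 1.5% BSA. Impedance cell index read every minute over 0–24 h. Adhesion rate taken as slope between two time points, expressed as % of untreated control.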

[5] = test system: WM266; test: (§5) Antiadhesive activity in alphavbeta3 integrin overexpressing human WM266 cells assessed as inhibition of cell adhesion onto fibronectin at 50 uM preincubated for 30 mins followed by cell seeding on fibronectin by RTCA relative to control; format: functional; in short: as §4
[6] = (§6) Antiadhesive activity in alphavbeta3 integrin overexpressing human WM266 cells assessed as inhibition of cell adhesion onto vitronectin preincubated for 30 mins followed by cell seeding on vitronectin measured after 1 hr by crystal violet staining-based assay; format: functional
In short: (§7)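 Dose–response adhesion: WM266 cells preincubated with increasing peptide concentrations, then seeded on plates precoated with vitronectin or fibronectin (10 μg/mL). Adherent cells quantified after 1 h by crystal violet staining as % of untreated control. IC50 derived from this curve; means ± SE of three independent experiments in triplicate.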

[7] = In vivo tumor uptake in CD1 nu/nu athymic mouse xenografted with alphavbeta3 integrin overexpressing human WM266 cells using NIR750 labeled compound at 1 nmol, iv after 3 to 24 hrs by fluorescence molecular tomography; format: ADME, organism-based, Neoplasm
In short: (§8)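 Peptides conjugated to VivoTag-S 750 NHS ester. 10 × 10^6 WM266 cells implanted in the right flank of CD1 nu/nu mice, fed alfalfa-free chow. At about 0.5 cm3 tumour volume, 1 nmol conjugate given i.v. (3 mice/group) under isoflurane. Whole-body FMT imaging at 3, 5 and 24 h, reported as tumour ROI counts/energy. Tumours excised at 24 h for ex vivo FMT.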

[8] = (§9) Antiadhesive activity in alphavbeta3 integrin overexpressing human WM266 cells assessed as inhibition of cell adhesion onto fibronectin preincubated for 30 mins followed by cell seeding on fibronectin measured after 1 hr by crystal violet staining-based assay; format: functional; in short: as §7
[9] = as §1; format: functional; conditions: WM266, 1 h; in short: as §2
[10] = Antimigratory activity in alphavbeta3 integrin overexpressing human WM266 cells at 50 uM after 24 hrs by wound healing assay relative to control; format: functional
In short: (§10)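 Confluent WM266 monolayers scratched with a pipette tip, washed with PBS, then given medium containing peptide (50 μM). Phase-contrast images taken at 0, 24 and 48 h. Wound width expressed as % of the 0 h value. Three experiments in triplicate.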

[11] = test system: Serum; test: Metabolic stability in human serum at 1 mg/ml after 3 to 24 hrs by RP-HPLC method; format: ADME, cell-free
In short: (§11)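 Peptide solution (1 mg/mL, 160 μL) mixed with 400 μL human serum at 37 °C. Aliquots taken at 1, 2, 4, 8, 24 and 48 h were quenched with 15% TFA and centrifuged. Supernatants analysed by LC–MS, following loss of the intact-peptide peak.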

[12] = Antimigratory activity in alphavbeta3 integrin overexpressing human WM266 cells at 50 uM after 48 hrs by wound healing assay relative to control; format: functional; in short: as §10
[13] = test system: Serum; test: Metabolic stability in human serum at 1 mg/ml after 48 hrs by RP-HPLC method; format: ADME, cell-free; in short: as §11
[14] = biological target: Integrin alpha-V/beta-3 (Homo sapiens) (UniProt P05106+P06756); test: Competitive binding affinity to alphavbeta3 integrin in human WM266 cells using NIR750-labeled compound at 1 nmole after 1 hr in presence of excess of unlabeled compound by DAPI staining-based confocal microscopic method; format: cell-based
In short: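 WM266 cells on coverslips incubated with 1 nmol NIR750-labelled peptide in DPBS/5% FBS for 1 h at 4 °C. For competition, cells were first preincubated 1 h at 4 °C with 1000-fold excess unlabelled parent. Cells fixed, DAPI-stained and immunostained for αvβ3, then imaged by confocal microscopy. Colocalization scored by Manders' coefficients.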

[15] = test system: WM266; test: as §6; format: functional; in short: as §7
[16] = test system: WM266; test: as §9; format: functional; in short: as §7
[17] = Ex vivo tumor uptake in CD1 nu/nu athymic mouse xenografted with alphavbeta3 integrin overexpressing human WM266 cells using NIR750 labeled compound at 1 nmol, iv after 24 hrs by fluorescence molecular tomography; format: ADME, organism-based, Neoplasm; in short: as §8
[18] = as §3; format: functional; in short: as §4
[19] = test system: WM266; test: Antiadhesive activity in alphavbeta3 integrin overexpressing human WM266 cells assessed as inhibition of cell adhesion onto collagen 1 at 50 uM preincubated for 30 mins followed by cell seeding on collagen 1 by RTCA; format: functional, cell-based; in short: as §4
[20] = as §5; format: functional; in short: as §4

**Q.** What does the source list for `N=C(N)NCCC[C@@H]1NC(=O)CNC(=O)[C@H](CC(=O)O)NC(=O)[C@@H](Cc2ccccc2)NC(=O)[C@H](CCCCN)NC1=O`?
**A.** Activity [1]: Active; inhibition [2]: Active; inhibition [3]: Active; inhibition [4]: Active; inhibition [5]: Active

**Q.** Which results are given for `CSCC[C@H](NC(=O)CC[C@@H]1NC(=O)[C@H](CC(=O)O)NC(=O)CNC(=O)[C@H](CCCNC(=N)N)NC(=O)[C@H](CCCCN)NC1=O)C(=O)N[C@@H](CC(=O)O)C(=O)N[C@@H](CC(=O)O)C(=O)N1CCC[C@H]1C(=O)NCC(=O)N[C@@H](CCCNC(=N)N)C(=O)N[C@@H](CC(N)=O)C(=O)N1CCC[C@H]1C(=O)N[C@@H](Cc1cnc[nH]1)C(=O)N[C@@H](CCCCNC(N)=O)C(=O)NCC(=O)N1CCC[C@H]1C(=O)N[C@@H](C)C(=O)N[C@H](C(=O)O)[C@@H](C)O` (HELM PEPTIDE1{M.D.D.P.G.R.N.P.H.[NC(=O)NCCCC[C@H](N[*:1])C(=O)[*:2]].G.P.A.T}|PEPTIDE2{R.G.D.E.K}$PEPTIDE1,PEPTIDE2,1:R1-4:R3|PEPTIDE2,PEPTIDE2,1:R1-5:R2$$$V2.0)?
**A.** Activity [1]: Active; IC50 [6]: 25.5 µM; Drug uptake [7]: Active; IC50 [8]: 53 µM; inhibition at 50 µM [9]: 40%; Activity [10]: 31%; inhibition [3]: inactive; Stability [11]: Unstable; Activity [12]: 20%

**Q.** Which Stability [13] does the source give for `CSCC[C@H](NC(=O)CC[C@@H]1NC(=O)[C@H](CC(=O)O)NC(=O)CNC(=O)[C@H](CCCNC(=N)N)NC(=O)[C@H](CCCCN)NC1=O)C(=O)N[C@@H](CC(=O)O)C(=O)N[C@@H](CC(=O)O)C(=O)N1CCC[C@H]1C(=O)NCC(=O)N[C@@H](CCCNC(=N)N)C(=O)N[C@@H](CC(N)=O)C(=O)N1CCC[C@H]1C(=O)N[C@@H](Cc1cnc[nH]1)C(=O)N[C@@H](CCCCNC(N)=O)C(=O)NCC(=O)N1CCC[C@H]1CN[C@@H](C)C(=O)N[C@H](C(=O)O)[C@@H](C)O` (HELM PEPTIDE1{M.D.D.P.G.R.N.P.H.[NC(=O)NCCCC[C@H](N[*:1])C(=O)[*:2]].G.[C[C@H](NC[C@@H]1CCCN1[*:1])C(=O)N[C@H](C(=O)O)[C@@H](C)O]}|PEPTIDE2{R.G.D.E.K}$PEPTIDE1,PEPTIDE2,1:R1-4:R3|PEPTIDE2,PEPTIDE2,1:R1-5:R2$$$V2.0) here?
**A.** Stable

**Q.** What about the Activity [1] of the same molecule?
**A.** Active

**Q.** And the Activity [14]?
**A.** Active

**Q.** What about the IC50 [6] of the same molecule?
**A.** 5.2 µM

**Q.** What about the inhibition [15] of the same molecule?
**A.** Dose-dependent effect

**Q.** What about the Drug uptake [7] of the same molecule?
**A.** Active

**Q.** And the IC50 [8]?
**A.** 20.7 µM

**Q.** And the inhibition [16]?
**A.** Dose-dependent effect

**Q.** And the inhibition at 50 µM [9]?
**A.** 40%

**Q.** What about the Activity [10] of the same molecule?
**A.** 54%

**Q.** What about the Drug uptake [17] of the same molecule?
**A.** Active

**Q.** What about the inhibition [3] of the same molecule?
**A.** inactive

**Q.** And the Activity [12]?
**A.** 33%

**Q.** What about the inhibition at 50 µM [18] of the same molecule?
**A.** 55%

**Q.** What about the inhibition [19] of the same molecule?
**A.** inactive

**Q.** And the inhibition at 50 µM [20]?
**A.** 33%
